# Laboratory results: ChEMBL document CHEMBL3244220, “Diuretic activity of Mannich base derivatives of ethacrynic acid and certain ethacrynic acid analogues” (J Med Chem, 1978)
# Active and inactive are the calls of the source. The rule behind the calls is not given here.
# Columns and labels:
# Canis familiaris [1] = test: Diuretic activity in mongrel dog assessed as decrease in glomerular filtration rate during 2 hrs period at 17 umol/kg, iv for 10 mins; assay type: functional, organism-based; conditions: Canis lupus familiaris, Urine
# Summary of the method: (§1)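 Single 17.0 μmol/kg iv dose in 10 mL 0.9% saline, given over 10 min; sodium salts formed with NaHCO3 where needed. GFR from plasma and urine inulin; Na by flame photometry. Changes per kg computed for each 10-min period after dosing minus the predrug period; mean Δ ± SEM, paired comparison, p < 0.05.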
# [2] = Solubility of the compound in 0.9% saline; assay type: physicochemical; conditions: buffer
# Canis familiaris [3] = test: Diuretic activity in mongrel dog assessed as decrease in rate of sodium excretion during 2 hrs period at 17 umol/kg, iv for 10 mins; assay type: functional, organism-based; conditions: Canis lupus familiaris, Urine; summary of the method: as §1
# [4] = Metabolic stability in dog urine assessed as ethacrynic acid release after 72 hrs at pH 7 +/- 0.5 by NMR/TLC analysis; assay type: ADME, tissue-based, Canis lupus familiaris; conditions: pH 7, 72 h
# Canis familiaris [5] = test: Toxicity in mongrel dog assessed as change in blood pressure at 17 umol/kg, iv for 10 mins; assay type: organism-based, Canis lupus familiaris; conditions: in vivo
# Canis familiaris [6] = test: Inhibition of ethacrynic acid-induced diuresis in mongrel dog assessed as decrease in glomerular filtration rate during 2 hrs period at 17 umol/kg, iv for 10 mins; assay type: organism-based, Canis lupus familiaris; conditions: in vivo
# Summary of the method: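 Dogs received 17.0 μmol/kg iv over 10 min, and renal parameters were followed for 2 h. Sodium ethacrynate, 3.3 μmol/kg iv in 10 mL saline over 10 min, was then given. Inulin GFR/kg and Na excretion/kg were taken per 10-min period as change from the predrug value; mean Δ ± SEM; paired comparison, p < 0.05.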
# [7] = Biotransformation in mongrel dog assessed as ethacrynic acid-cysteine in urine at 17 umol/kg, iv for 10 mins after 2 hrs; assay type: ADME, organism-based, Canis lupus familiaris; conditions: in vivo
# Summary of the method: (§2)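 Dogs given 17.0 μmol/kg iv in 10 mL 0.9% saline, prepared 3–5 min before dosing and infused over 10 min. Urine collected for 2 h after dosing and freeze-dried in 1-h portions; control urine from nine 10-min predrug periods handled the same way. Residues taken up in H2O and run on cellulose TLC in n-BuOH–C6H6–MeOH–H2O (20:10:12.5:10); spots located by UV and ninhydrin.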
# [8] = Biotransformation in mongrel dog assessed as ethacrynic acid-glutathione in urine at 17 umol/kg, iv for 10 mins after 2 hrs; assay type: ADME, organism-based, Canis lupus familiaris; conditions: in vivo; summary of the method: as §2
# Canis familiaris [9] = test: Toxicity in mongrel dog assessed as increase in systolic pressure at 17 umol/kg, iv for 10 mins; assay type: organism-based, Canis lupus familiaris; conditions: in vivo
# Canis familiaris [10] = test: Toxicity in mongrel dog assessed as increase in diastolic pressure at 17 umol/kg, iv for 10 mins; assay type: organism-based, Canis lupus familiaris; conditions: in vivo
Structure (SMILES),Activity (Canis familiaris [1]),solubility [2],Activity (Canis familiaris [3]),Stability [4],Activity (Canis familiaris [5]),Activity (Canis familiaris [6]),Drug metabolism [7],Drug metabolism [8],Activity (Canis familiaris [9]),Activity (Canis familiaris [10])
CN(C)CC(C)(C)C(=O)c1ccc(OCC(=O)O)c(Cl)c1Cl.Cl,inactive,soluble,inactive,Stable,Non-toxic,Toxic,,,,
CCC(CN(C)C)C(=O)c1ccc(OCC(=O)O)cc1.Cl (stereo not given),inactive,soluble,,Stable,Non-toxic,Non-toxic,,,,
CCC(CN(C)C)C(=O)c1ccc(OCC(=O)O)c(Cl)c1Cl.Cl (stereo not given),Active,soluble,,Unstable,Non-toxic,,metabolite_detected,metabolite_detected,,
C=C(CC)C(=O)c1ccc(OCC(=O)[O-])cc1.[Na+],inactive,,,,Non-toxic,Non-toxic,,,,
C=C(C)C(=O)c1ccc(OCC(=O)[O-])c(Cl)c1Cl.[Na+],Active,,,,,,,,Toxic,Toxic
C=C(CC)C(=O)c1ccc(OCC(=O)[O-])c(Cl)c1Cl.[Na+] [ETHACRYNATE SODIUM],Active,,,,Non-toxic,,,,,
